Structures are written as SMILES.

Results on three molecules are retold here after PMC12393413 (bioRxiv, 2025).

The subject of one assay is MDA-MB-468 cells. Put plainly: Western blot analysis of UPR / PERK-eIF2α-ATF4 pathway proteins. Type of assay: cell-based, human. The note with it: for baseline phosphorylation of PERK and eIF2α, inhibitor alone: Western blot; for effect on DH20931-induced accumulation of ATF4 protein / effect on DH20931-induced phosphorylation of PERK and eIF2α: co-treatment with DH20931, Western blot. A digest of the protocol:
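Treatment lasted 24 h at 0, 2.5, 5, 10 or 20 μM test compound. Western blots were developed with BCIP/NBT substrate. Bands were quantified by densitometry and normalized to a loading control such as β-actin.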
(Immunoblotting shows a protein as a band on a membrane.)

Another assay has as its system 4T1-CERS2^+/+ cells. As to the kind of experiment: Mitochondrial Ca2+ by Rhod-2 AM confocal microscopy. Type of assay: cell-based, mouse. The note with it: 6 h. A digest of the protocol: (§1)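 Cells were seeded on glass-bottom dishes and grown overnight to ~70% confluence, in triplicate. Exposure was 6 h to test compound (5 or 10 μM) or thapsigargin (1 or 2 μM) as ER Ca2+-depletion control. Cells were rinsed in HBSS and co-loaded 20 min at 37°C with 1 μM Mag-Fluo-4 AM (ER Ca2+) and 100 nM Rhod-2 AM (mitochondrial Ca2+).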

For the next assay, the system named is 4T1-CERS2^−/− cells. Described as above. Type of assay: cell-based, mouse. The note with it: 6 h. The procedure, abridged: as §1

In the case of `Cc1ccc2cc(-c3c(C)ccc(C(=O)c4c(-c5ccccc5)n(C)n(-c5ccccc5)c4=O)c3N)ccc2n1` [AMG44], in the assay with MDA-MB-468 cells, the “baseline phosphorylation of PERK and eIF2α, inhibitor alone” value is “decrease in the baseline phosphorylation levels of both PERK and eIF2α”; the “effect on DH20931-induced accumulation of ATF4 protein” value was “attenuated the DH20931-induced accumulation of ATF4 protein”; the “effect on DH20931-induced phosphorylation of PERK and eIF2α” value is on record as “markedly diminished it”.

For `Cn1cc(-c2ccc3c(c2)CCN3C(=O)Cc2cccc(C(F)(F)F)c2)c2c(N)ncnc21` [GSK2606414], in the assay on MDA-MB-468 cells, the “baseline phosphorylation of PERK and eIF2α, inhibitor alone” value was “decrease in the baseline phosphorylation levels of both PERK and eIF2α”; the “effect on DH20931-induced accumulation of ATF4 protein” value is recorded as “attenuated the DH20931-induced accumulation of ATF4 protein”; the “effect on DH20931-induced phosphorylation of PERK and eIF2α” value was “did not affect the DH20931-induced phosphorylation”.

For the molecule `C/C=C(/C)C(=O)O[C@H]1C(C)=C2[C@H]([C@@H]1OC(=O)CCCCCCC)[C@@](C)(OC(C)=O)C[C@H](OC(=O)CCC)[C@@]1(O)[C@H]2OC(=O)[C@@]1(C)O` [Tg, thapsigargin], in the assay on 4T1-CERS2^+/+ cells, the “mitochondrial Ca2+ levels” value was “increase in mitochondrial Ca^2+ levels”. For the same molecule, the “mitochondrial Ca2+ increase in the absence of CerS2” value with 4T1-CERS2^−/− cells was “completely abolished”.
